Results gathered from unrelated publications.
Compare with care: the assays were run in different laboratories.
Target: Serine/threonine-protein kinase pim-3 (PIM3, Homo sapiens, UniProt Q86V86)

| SMILES | effect on | technique | concentration | remaining binding |
| --- | --- | --- | --- | --- |
| CO[C@@H](C)c1c(Nc2ccc([C@@H](N(C)C(=O)C3CCS(=O)(=O)CC3)C(F)(F)F)cc2)cnc2cc(Cl)nn12 | cell-free assay | competition with immobilised ligand | 1 µM | 97% |
| COc1ccnn2ncc(-c3ccnc(N(C)C)n3)c12 | binding | – | 1 µM | 81% |
| O=C(NCCCN1CCOCC1)c1ccc(Nc2nccc(-c3cc4ccccc4s3)n2)cc1 | binding | competition with immobilised ligand | 1 µM | 91% |
| C[C@@H]1CN(c2ccc3ncc(-c4ccc5[nH]nc(C6CC6)c5c4)n3n2)C[C@H](C)O1 | binding | competition with immobilised ligand | 0.5 µM | 33% |
| N[C@@H]1CCN(c2nccc(-c3cnn4ncccc34)n2)C1 | binding | – | 1 µM | 100% |
| CN([C@@H]1CCc2c(CC(=O)O)c3cc(S(C)(=O)=O)ccc3n2C1)S(=O)(=O)c1ccc(F)cc1 | cell-free assay | competition with immobilised ligand | 1 µM | 100% |
| CCN1CCN(Cc2ccc(C(=O)Nc3ccc(C)c(Oc4ccc5c(c4)CC(=O)N5)c3)cc2C(F)(F)F)CC1 | binding | competition with immobilised ligand | 1 µM | 100% |
| O=C(c1ccc(Nc2nccc(-c3cc4ccccc4s3)n2)cc1)N1CCC(N2CCCC2)CC1 | binding | competition with immobilised ligand | 1 µM | 78% |
| N#CC1(c2ccccn2)CCN(Cc2cc(C(=O)N3CCCC3)c(=O)n3ccccc23)CC1 | cell-free assay | competition with immobilised ligand | 1 µM | 99% |
| C[C@@H](c1ccc(-n2cnc3c(N)ncnc32)cc1)N1CCc2nn(C)c(Cc3ccccc3)c2C1=O | binding | competition with immobilised ligand | 0.1 µM | 90% |
| CC(C)(C)c1ccc(-c2nc(CBr)nn2-c2cccc(O)c2)cc1 | cell-free assay | competition with immobilised ligand | 10 µM | 100% |
| O=C(NCCCN1CCOCC1)c1ccc(Nc2ncc(Cl)c(-c3ccc(Cl)s3)n2)cc1 | binding | competition with immobilised ligand | 1 µM | 100% |
| CN(C)c1nccc(-c2cnc3ncccn23)n1 | binding | – | 1 µM | 88% |
| N#Cc1ccccc1CSc1nnc2c(n1)[nH]c1ccccc12 | binding | competition with immobilised ligand | 10 µM | 74% |
| Cc1nccc(COC(=O)N2C[C@@H]3[C@@H](CNC(=O)c4ccc5[nH]nnc5c4)[C@@H]3C2)n1 | cell-free assay | competition with immobilised ligand | 1 µM | 97% |
| CC1CCCN1c1nccc(-c2cnn3ncccc23)n1 (stereo not drawn) | binding | – | 1 µM | 100% |
| C[C@@H]1CN(c2cc(-c3nn(C)c4ccc(OC5(C)CC5)cc34)ncn2)C[C@H](C)O1 | cell-free assay | competition with immobilised ligand | 1 µM | 92% |
| COc1cnc(Nc2cccc(S(N)(=O)=O)c2)nc1N1CCN(c2ccccc2)CC1 | binding | competition with immobilised ligand | 1 µM | 94% |
| c1cnn2ncc(-c3ccnc(N4CCC45COC5)n3)c2c1 | binding | – | 1 µM | 84% |
| O=C(NCC1CCOCC1)c1n[nH]cc1NC(=O)c1c(F)cccc1F | binding | competition with immobilised ligand | 1 µM | 99% |
| CCc1ccccc1C(=O)Nc1n[nH]c2c(C)c(F)c(C3C(C#N)=C(C)N(C)C(C)=C3C#N)cc12 | cell-free assay | competition with immobilised ligand | 1 µM | 100% |
| C[C@@H]1CCN(c2nccc(-c3cnn4ncccc34)n2)C1 | binding | – | 1 µM | 92% |
| CO[C@H]1CC[C@H](CNc2ccc(S(=O)(=O)NC(=O)c3ccc(N4CCN(CC5=C(c6ccc(Cl)cc6)CC(C)(C)CC5)CC4)cc3Oc3cnc4[nH]ccc4c3)cc2[N+](=O)[O-])CC1 | cell-free assay | competition with immobilised ligand | 1 µM | 74% |
| F[C@@H]1CCN(c2nccc(-c3cnn4ncccc34)n2)C1 | binding | – | 1 µM | 100% |
